High-throughput results (PubChem)
Hits are enriched below; roughly 4.1% of the tested compounds scored in any of these assays.
APP 5'UTR act: APP 5'UTR luciferase reporter activation | SH-SY5Y APP 5'UTR luciferase reporter, luminescence; zero percent = DMSO vehicle wells | activation, % at 2 µM | hit rate 1% among 190,000 | AID 1276;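 active means activation above a set limit, based on mean plus 3 SD of controls, cut at about 140% in these data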
FLuc stim CS: firefly luciferase counter-screen for stimulation assays; P08659; ATPlite luciferase biochemical, luminescence, 10 min; 0 = ATP-free wells, 1 = DMSO control; activation factor at 10 µM; 200,000 tested, under 10 active;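 active means luciferase activation factor, scaled between plate controls, of at least 2 with compound at 10 µM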
Target sequence (P08659 whole entry, looked up): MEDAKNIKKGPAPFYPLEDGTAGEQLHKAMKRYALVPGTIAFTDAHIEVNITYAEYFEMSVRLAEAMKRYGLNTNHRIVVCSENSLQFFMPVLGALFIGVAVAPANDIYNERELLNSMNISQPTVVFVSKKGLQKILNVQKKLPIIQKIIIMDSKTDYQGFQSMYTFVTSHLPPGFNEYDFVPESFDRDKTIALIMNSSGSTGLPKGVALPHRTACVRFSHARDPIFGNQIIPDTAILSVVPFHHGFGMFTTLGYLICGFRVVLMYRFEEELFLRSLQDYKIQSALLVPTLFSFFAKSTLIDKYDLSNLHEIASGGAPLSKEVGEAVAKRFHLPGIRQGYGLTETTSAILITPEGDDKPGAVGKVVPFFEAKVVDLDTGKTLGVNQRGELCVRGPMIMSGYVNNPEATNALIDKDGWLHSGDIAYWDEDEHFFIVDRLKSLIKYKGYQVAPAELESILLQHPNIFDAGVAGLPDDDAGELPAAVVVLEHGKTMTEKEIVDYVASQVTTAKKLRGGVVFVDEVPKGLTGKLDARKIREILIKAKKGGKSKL
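Material: Luciferase/luciferin reagent mix; Doses: test compounds dosed from 2 mM stocks in 100% DMSO; Schedule: 10 min incubation after luciferase reagent addition, room temperature; Measured by: luminescence from luciferase reaction; Read-out: luminescence gain marking luciferase activators.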
FLuc inhib CS: inhibits firefly luciferase, flagging false hits in luciferase inhibition screens; P08659; AID 1006; inhibition, % at 10 µM; hit rate 1.5% among 200,000; ATPLite firefly luciferase biochemical luminescence, 10 min;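 active means inhibition above about 50% when tested at 10 µM, limit read from the data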
NF-kB neuron act: compounds increasing NF-kB expression in human neuronal cells. NF-kB reporter expression; stronger effect = higher value. fold change at 12.5 µM. hit rate 1.6% among 190,000. AID 1239; in the data active means fold change above about 3.3
STAT1 activator: increases IFN-gamma driven STAT1 reporter signal; NIH 3T3 STAT1-luciferase reporter, luminescence; 100% = IFN-gamma alone, no compound; hit rate 2.6% among 200,000; AID 932; activation (% of control), % at 5.5 µM;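 active means activation above the screen-wide mean activation plus 3 SD, cut at about 130% in these data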;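 further: raw ratio to IFN-gamma control signal so 100% means no change and 0% no light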
Starred values were filed as active, the others as inactive; nt = no result shown.

SMILES | APP 5'UTR act | FLuc stim CS | FLuc inhib CS | NF-kB neuron act | STAT1 activator
COc1ccccc1N1CCN(C(=O)Nc2cccc(C)c2)CC1 | 11.1 | 1 | 0.9 | 1.34 | 95.7
CC(C)c1ccc(OCc2nc(-c3ccccn3)no2)c(Br)c1 | 181.7* | 0.6 | 35.6 | 5.41* | 137.5*
CCOC(=O)C1=C(CSc2nc(-c3ccccc3)ccc2C#N)OC(N)=C(C#N)C1c1cccnc1 (stereo not drawn) | 43.2 | 1.1 | -6.2 | 3.84* | 107.3
O=S(=O)(c1ccccc1Cl)N1CCC(O)(c2cccnc2)CC1 | 6.0 | 1 | -2.9 | 1.22 | 106.1
CCCOc1ccc(C(=O)Nc2ccccc2[N+](=O)[O-])cc1 | 114.0 | nt | nt | nt | 139.6*
COc1ccc(-n2c(C)cc(/C=C3\C(=O)NN(c4ccccc4)C3=O)c2C)cc1 | 33.6 | 0.4 | 55.2* | 1.46 | 103.6
Cc1ccc(NC(=O)Nc2ccc3c(c2)nc(C)n3C)cc1 | 129.6 | 0.3 | 74.2* | 6.52* | 132.5*
COC(=O)c1[nH]c2ccccc2c1NC(=O)C(C)N1CCN(C(=O)c2ccco2)CC1 (stereo not drawn) | 4.3 | 1 | -4.8 | 0.83 | 98.5
CCOc1ccc(-c2nnc(-c3cccs3)o2)cc1 | 132.6 | 0.3 | 65.1* | 4.23* | 72.0
CCCN=Cc1sc2ccc(OCC)cc2c1O | 45.4 | 0.9 | 9.5 | 1.82 | 129.8*
COc1ccc(-c2nnc(-c3cccs3)o2)cc1OC | 115.6 | 0.7 | 29.7 | 2.79 | 149.7*
Cc1cccc(-n2c(C)cc(C=C3C(=O)c4ccccc4C3=O)c2C)c1 | 5.8 | 0.6 | 40.8 | 0.71 | 100.9
O=C(/C=C/c1ccccc1)OCc1cncs1 | 28.5 | 1 | 1.3 | 2.05 | 128.8*
CCN1/C(=N\N)c2cccc3cccc1c23 | 9.7 | 0.9 | 6.9 | 1.1 | 106.4
Cc1ccc(NC(=O)Cn2nnc(C(=O)NCc3ccco3)c2N)cc1 | -21.9 | 1 | -1.0 | 1.11 | 95.3
Cc1cccc(NCc2nc3ccccc3n2Cc2ccccc2)c1 | 19.2 | 1.1 | -5.6 | 1.48 | 104.0
CCOc1ccc(OCCn2nnc3ccccc3c2=O)cc1 | 44.5 | 0.9 | 7.1 | 4.57* | 125.2
Cc1cc(OC(=O)c2ccc(Cl)cc2Cl)nc(C)n1 | -3.0 | 1 | 4.9 | 1.09 | 102.2
COc1ccc(-c2noc(-c3ccccc3-c3ccccc3)n2)cc1 | 7.4 | 1 | -4.3 | 0.88 | 100.9
O=C(N/N=C/c1ccc[nH]1)c1ccc2c(c1)OCO2 | 17.2 | 0.3 | 73.4* | 1.01 | 105.2
Cc1ccc(S(=O)(=O)N2CCOCC2)cc1C(=O)Nc1ccc(S(=O)(=O)Nc2nccs2)cc1 | 8.8 | 1.1 | -5.8 | 1 | 101.9
O=C1CC(c2ccccc2Cl)=NN(c2ncnc3ccccc23)C1=O | 11.2 | 1 | 1.9 | 0.99 | 106.2
O=C(NC1CCS(=O)(=O)C1)c1cccc(S(=O)(=O)N2CCCC2)c1 (stereo not drawn) | 6.3 | 1.1 | -5.8 | 1.31 | 100.3
Cc1nc2nc(-c3ccccc3)cc(=O)n2[nH]1 | 4.2 | 0.4 | 55.7* | 1.46 | 78.7
Cc1c(-c2cccc(NC(=O)c3cccs3)c2)nc2ncccn12 | 10.9 | 1 | -3.9 | 0.54 | 96.0
SMILES | APP 5'UTR act | FLuc stim CS | FLuc inhib CS | NF-kB neuron act | STAT1 activator
Cc1nc2cc(NC(=O)Nc3ccccc3Cl)ccc2n1C | 192.7* | 0.1 | 91.2* | 3.9* | 61.7
CC(C)n1cnc2cc(NCc3ccco3)ccc21 | 20.7 | 0.4 | 58.4* | 1.11 | 114.1
CC(C)(C)c1ccc(C(=O)CS(=O)(=O)c2ccccc2)cc1 | 139.9* | 0.5 | 54.2* | 0.86 | 97.5
Cc1cccc(NC(=O)c2ccc(COc3ccc(Cl)cc3Cl)o2)n1 | 1.3 | 1 | 2.1 | 1.09 | 100.7
CSc1nc2ccc(NS(=O)(=O)c3cccc(Cl)c3Cl)cc2s1 | -4.3 | 1 | 0.7 | 1.05 | 110.6
COc1ccc(OCC(=O)N/N=C/c2ccc(N(C)C)cc2)cc1 | -13.2 | 0.4 | 62.8* | 1.45 | 103.6
CCOc1cnc(-c2ccc(OC)cc2)o1 | 44.4 | 0.7 | 25.6 | 1.59 | 135.0*
CCOc1ccc(-c2cc(C(=O)N3CCN(C)CC3)c3ccccc3n2)cc1 | 36.8 | 0.2 | 83.4* | 1.96 | 117.0
COC(=O)c1ccc(Nc2cc(C)nc(-c3ccccc3O)n2)cc1 | -29.9 | 1.1 | -8.9 | 1.4 | 112.7
COc1ccc(-c2cc(C(F)(F)F)nc(-n3cc(Cl)cn3)n2)cc1 | -4.7 | 1 | -0.3 | 1.31 | 93.3
Cc1ccc(NC(=O)CSc2ncc3ccccn23)cc1 | 31.7 | 1 | 4.3 | 1.95 | 121.8
O=C1NC(=S)N/C1=C/C=C/c1ccccc1 | -0.2 | 1 | 4.3 | 2.51 | 133.9*
O=C(NCc1ccccc1)c1nc2ccccc2s1 | 39.5 | 1 | 1.7 | 1.05 | 112.3
CCCCOC(=O)N/N=C/C=C/c1ccccc1 | 23.2 | 1 | 1.8 | 1.59 | 113.4
COc1ccc(N=Nc2nc3ccc(Br)cc3n2C)cc1 | 37.7 | 0.2 | 84.3* | 2.68 | 122.1
O=[N+]([O-])c1cc(-c2nc3nc4ccccc4nc3n2CCc2ccccc2)cc([N+](=O)[O-])c1 | 1.6 | 1 | 0.3 | 1.12 | 100.9
O=C(O)CCC(=O)Nc1ccc(-c2nnc(-c3ccco3)o2)cc1 | nt | 1 | -3.2 | 1.12 | 96.7
Cc1cccc(-c2cc3nc(C)cc(C)n3n2)c1 | 142.5* | 0.8 | 19.5 | 5.93* | 150.0*
Cc1ccc(Nc2nc(-c3ccccc3)c(CC(=O)O)s2)cc1 | 53.3 | 0.9 | 6.5 | 1.33 | 131.0*
COc1cccc(-c2nc(-c3ccccc3)no2)c1 | 128.1 | 0.5 | 45.8 | 7.26* | 149.5*
CC(=O)NCc1ccc(-c2nc3ccccc3s2)cc1 | 151.4* | 0.4 | 64.4* | 1.13 | 136.4*
CN(C)S(=O)(=O)Oc1cccc(C(=O)Nc2cccc(Cl)c2)c1 | 72.0 | 1 | 3.8 | 1.63 | 115.9
CC(C)CC(=O)Nc1cc2nn(-c3ccccc3)nc2cc1Cl | nt | 0.8 | 18.8 | 2.06 | 118.1
CCCCC(C(=O)O)C(C)CC(=O)NNC(=O)c1ccco1 (stereo not drawn) | -23.9 | 1 | -2.7 | 1.04 | 97.8
COc1ccccc1NC(=O)C(NC(=O)OC(C)(C)C)C(C)OCc1ccccc1 (stereo not drawn) | -13.5 | 1.1 | -5.3 | 1 | 100.2
SMILES | APP 5'UTR act | FLuc stim CS | FLuc inhib CS | NF-kB neuron act | STAT1 activator
O=C(NC1CC1)c1ccc(C2SCC(=O)N2Cc2ccccc2)cc1 (stereo not drawn) | 6.4 | 1 | -3.2 | nt | 97.0
Cc1ccc(C(=O)Cn2nnc3ccccc32)cc1C | 119.2 | 0.9 | 14.0 | 4.13* | 143.2*
Cc1cccc(-c2nnc(-c3ccccc3)o2)c1 | 88.5 | 0.6 | 36.2 | 3.16 | 131.8*
C/C(=N\NC(=O)c1nn(C)c(C)c1Br)c1cccc(NC(=O)c2ccoc2C)c1 | 59.4 | 0.8 | 20.2 | 1.49 | 150.4*
CCCc1ccc(-c2cc(C(=O)NC3=NCCS3)c3ccccc3n2)cc1 | 104.3 | 0.2 | 84.9* | 2.93 | 114.0
COc1ccc(-c2cn3cc([N+](=O)[O-])ccc3n2)cc1OC | 32.6 | 0.8 | 21.2 | 1.52 | 119.7
OCCC1CN(Cc2cccn2-c2ncccn2)CCN1CCc1ccccc1 (stereo not drawn) | 10.6 | 1.1 | -6.6 | 1.43 | 102.3
Cc1[nH]n(-c2ccc([N+](=O)[O-])cc2)c(=O)c1C=NCC1CCCO1 (stereo not drawn) | 7.3 | 1 | -2.4 | 1.97 | 134.7*
